Compounds with a hit are over-represented: about 5.9% of the library has one in this group of screens.
T cruzi growth-1 – T. cruzi intracellular proliferation inhibitors, primary screen, cell-based, beta-gal Tulahuen parasites, NIH3T3 host, luminescence; T. cruzi beta-gal in NIH3T3, GalScreen luminescence, 90 h; inhibition, % at 8.34 µM; 77,000 compounds, 5.9% hits;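 active = mean inhibition above about 93%, with at least 55% of replicates each passing it, limit read from the data, passing the limit was not always enough; inconclusive = only one of those two conditions holds; inactive = neither condition holds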
IDH1 R132H inh – inhibitors of IDH1 R132H reductase, primary screen, biochemical, plate reader, single point; inhibition, % at 10 µM; diaphorase/resazurin fluorescence, 60 min; Isocitrate dehydrogenase [NADP] cytoplasmic (Homo sapiens), O75874; 70,000 compounds, 0.18% hits; AID 624101, 2012; in the data active = inhibition above about 34%; inconclusive = no clear call, values can overlap the other calls; inactive = below about 11%;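 also: 0% = DMSO and 100% = no enzyme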
Target sequence (O75874 whole entry R132H): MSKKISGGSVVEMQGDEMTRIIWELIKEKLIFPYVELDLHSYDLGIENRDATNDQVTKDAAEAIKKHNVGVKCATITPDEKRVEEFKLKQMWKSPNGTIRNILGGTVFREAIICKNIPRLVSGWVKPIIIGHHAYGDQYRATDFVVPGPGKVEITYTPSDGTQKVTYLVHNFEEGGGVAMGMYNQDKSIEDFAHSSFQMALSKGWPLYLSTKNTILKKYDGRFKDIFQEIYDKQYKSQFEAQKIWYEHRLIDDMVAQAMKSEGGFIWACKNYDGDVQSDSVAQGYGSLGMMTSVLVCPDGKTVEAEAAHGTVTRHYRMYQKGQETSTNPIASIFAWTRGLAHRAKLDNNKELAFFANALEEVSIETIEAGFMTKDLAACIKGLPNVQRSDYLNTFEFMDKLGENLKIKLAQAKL
GASC1 inh – inhibitors of GASC-1 (KDM4C) histone demethylase, primary screen, biochemical, single concentration HTS | 96,000 compounds, 0.15% hits | inhibition, % at 12.5 µM | GST-KDM4C 2-372, H3K9me3 peptide, LANCE TR-FRET | AID 720574, 2013 | Lysine-specific demethylase 4C (Homo sapiens), Q9H3R0;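 active = mean replicate inhibition above about 25%, with at least 55% of replicates also reaching it, limit read from the data, passing the limit was not always enough; inconclusive = only one of those two conditions met; inactive = neither condition met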
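Compound: one test concentration per compound; Material: GST-GASC-1 enzyme fragment 2-372; Amount: GASC-1 enzyme at 10 nM final in reaction; Also added: H3K9me3 peptide substrate, Fe(II), 2-oxoglutarate; Technique: LANCE TR-FRET; Times: 30 min demethylation and 1 h detection at room temperature.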
Pf Dd2 growth – P. falciparum Dd2 growth inhibitors, primary screen, SYBR Green fluorescence, single dose replicates. 94,000 compounds, 2.3% hits. activity change, % at 10 µM. AID 1159554, 2015. 72 h; hits give low values; in the data active = activity change below about -80%; inconclusive = no clear call, values can overlap the other calls
T cruzi growth-2 – T. cruzi intracellular proliferation inhibitors, confirmation, cell-based, NIH3T3 host, beta-gal parasite, luminescence, cherry-pick. 5,600 compounds, 72% hits. inhibition, % at 8.35 µM. T. cruzi beta-gal in NIH3T3, GalScreen luminescence, 90 h. shares compounds with T cruzi growth-1;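 active = mean replicate inhibition above about 95% and at least 55% of replicates individually reaching it, limit read from the data; inconclusive = only one of the two criteria is met; inactive = neither criterion is met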
T cruzi growth-3 – inhibitors of intracellular T. cruzi replication, confirmation, NIH3T3 host cells, beta-gal parasites, cherry-pick, set 2. inhibition, % at 2.09 µM. T. cruzi beta-gal in NIH3T3, GalScreen luminescence, 90 h. 5,600 compounds, 21% hits. shares compounds with T cruzi growth-1;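 active = mean inhibition above about 95%, with at least 55% of replicates also reaching it, limit read from the data; inconclusive = meets just one of the two conditions; inactive = meets neither condition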;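 also: plate controls were neutral control median for no effect and positive control median for full effect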
NIH3T3 tox – cytotoxicity in mouse NIH/3T3 fibroblasts, confirmation, cytotoxicity control for T. cruzi proliferation inhibitor project, cell-based, cherry-pick, single point. shares compounds with T cruzi growth-1. NIH/3T3 viability, CellTiter-Glo ATP luminescence, 90 h. cytotoxicity (signal decrease), % at 8.35 µM. 5,600 compounds, 14% hits;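 active = mean signal decrease across replicates above about 35% based on untreated-well scatter, with enough replicates individually passing, limit read from the data; inconclusive = no rule stated though some were filed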;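 also: 0% = median of neutral control wells and 100% = median of positive control wells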
3T3 cytotox 2 – NIH/3T3 fibroblast cytotoxicity, confirmation, cytotoxicity control, cell-based, cherry-pick, single point, set 2; shares compounds with T cruzi growth-1; NIH/3T3 viability, CellTiter-Glo ATP luminescence, 90 h; inhibition, % at 24.9 µM; 5,600 compounds, 56% hits; AID 651744, 2012;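 active = mean loss of cell viability signal at or above a set limit, and enough replicates individually reaching it; inconclusive = meets only the mean limit or only the replicate share; inactive = meets neither condition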;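 also: 0% = median of neutral control wells and 100% = median of positive control wells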
Starred values were filed as active, the others as inactive; ? = inconclusive; nt = no result given.

SMILES	T cruzi growth-1	IDH1 R132H inh	GASC1 inh	Pf Dd2 growth	T cruzi growth-2	T cruzi growth-3	NIH3T3 tox	3T3 cytotox 2
OC[C@H]1[C@H](c2ccc(-c3ccccc3F)cc2)[C@@H]2CN(Cc3cncnc3)CCCCN12	107.9*	nt	-0.7	-24.3	107.7*	86.9	4.1	35.9*
C[C@H](CO)N1C[C@H](C)[C@H](CN(C)Cc2ccc(C(=O)Nc3ccccc3N)cc2)Oc2c(NC(=O)NC3CCCCC3)cccc2C1=O	nt	nt	-1.2	nt	nt	nt	nt	nt
COc1ccc(-c2ccc3c(c2)O[C@@H](CN(C)C(=O)Nc2ccccc2F)[C@@H](C)CN([C@H](C)CO)S3(=O)=O)cc1	97.2*	0.0	13.8	-85.7*	106.5*	57.2	47.5*	38.9*
Cc1nn(Cc2cccc(C(=O)Nc3ccc(S(=O)(=O)N4CCCCC4)cc3)c2)c(C)c1Cl	nt	1.1	nt	nt	nt	nt	nt	nt
C[C@H]1CN([C@@H](C)CO)C(=O)c2cc(C3=CCCCC3)cnc2O[C@@H]1CN(C)C(=O)c1cccc(F)c1	105.4*	-3.4	0.4	-45.5	107.7*	21.9	-7.2	52.5*
Cc1ccc(-c2ccc([C@@H]3[C@@H](CO)N4CCCCN(C(=O)c5ccc(F)cc5)C[C@@H]34)cc2)cc1	106.6*	nt	-0.5	-6.1	101.0*	52.9	-12.4	56.7*
COc1ccc(-c2ccc([C@@H]3[C@@H](CO)N(C(=O)c4cccnc4)[C@H]3C#N)cc2)cc1	96.2*	nt	-0.9	-26.5	63.5	-13.2	-18.3	11.3
Cc1coc(C)c1C(=O)CC1(O)C(=O)Nc2ccc(Br)cc21 (stereo not given)	nt	0.5	nt	nt	nt	nt	nt	nt
C/C=C/c1ccc([C@@H]2[C@H](CO)N3CCCCN(C(=O)Nc4ccc(OC)cc4)C[C@@H]23)cc1	60.9	nt	-3.1	-24.3	nt	nt	nt	nt
C[C@@H]1CCCCO[C@@H](CN(C)Cc2ccc(C(=O)Nc3ccccc3N)cc2)[C@@H](C)CN([C@H](C)CO)C(=O)c2cc(NS(=O)(=O)c3ccc(F)cc3)ccc2O1	nt	0.0	-0.1	-76.7	nt	nt	nt	nt
COc1ccc(C(=O)N(Cc2nc(-c3ccc(Cl)cc3)no2)C(C)C)cc1OC	nt	-0.3	nt	nt	nt	nt	nt	nt
COc1cccc(NC(=O)N2C[C@H](O)COC[C@H]3O[C@@H](CC(=O)NC4Cc5ccccc5C4)CC[C@@H]32)c1	109.3*	nt	1.1	12.9	-6.6	-42.3	-16.1	-4.2
Cc1ccc(-c2ccc([C@@H]3[C@H]4CN(C(=O)Nc5ccccc5)CCCCN4[C@H]3CO)cc2)cc1	?	nt	1.2	6.9	?	95.0	33.2	103.4*
C[C@H](CO)N1C[C@H](C)[C@@H](CN(C)Cc2ccc(Oc3ccccc3)cc2)Oc2ccc(NC(=O)Nc3ccc4c(c3)OCO4)cc2C1=O	?	nt	1.6	-25.2	110.8*	-23.6	14.6	-2.3
COc1ccc(C)cc1NC(=O)CN(c1ccc(Br)c(C)c1)S(C)(=O)=O	nt	-0.6	nt	nt	nt	nt	nt	nt
C[C@@H]1CN([C@H](C)CO)S(=O)(=O)c2ccc(C#CC3CCCC3)cc2O[C@@H]1CN(C)C(=O)c1cccc(F)c1	123.1*	nt	-1.9	-59.1	95.4*	?	10.8	102.9*
COc1ccc(S(=O)(=O)N2CCCCN3[C@H](CO)[C@@H](c4ccc(-c5cccnc5)cc4)[C@@H]3C2)cc1	109.3*	nt	-1.9	-16.0	?	40.6	16.6	36.6*
C[C@H]1CN([C@@H](C)CO)C(=O)Cc2cc(N(C)C)ccc2O[C@H]1CN(C)Cc1ccc(Oc2ccccc2)cc1	?	-0.1	-1.8	-10.0	105.7*	113.7*	19.2	105.9*
Cc1cccc(NC(=O)C(Cc2ccccc2)N2C(=O)c3cc(Cl)c(Cl)cc3C2=O)c1 (stereo not given)	nt	0.0	nt	nt	nt	nt	nt	nt
COc1ccccc1CNC(=O)C[C@@H]1C[C@@H]2c3cc(NC(=O)Nc4ccc(C(F)(F)F)cc4)ccc3O[C@@H]2[C@H](CO)O1	125.4*	0.2	-2.1	-23.7	111.4*	66.5	4.1	27.5
COc1ccc(OCC(=O)Nc2c(C(=O)c3ccc(C)c(F)c3)oc3ccccc23)cc1	nt	0.0	nt	nt	nt	nt	nt	nt
COc1ccccc1C#Cc1ccc([C@H]2[C@@H](CO)N3CCCCN(C(=O)C4CCC4)C[C@@H]23)cc1	105.6*	nt	-2.3	2.7	110.9*	?	50.0*	74.1*
O=C(CCCN1C(=O)c2ccccc2C1=O)Nc1ccc(Cl)cc1C(F)(F)F	nt	0.6	nt	nt	nt	nt	nt	nt
Cc1ccccc1S(=O)(=O)N(C)C[C@@H]1OCc2cnnn2CCCC(=O)N([C@H](C)CO)C[C@H]1C	10.8	2.2	-0.6	13.5	nt	nt	nt	nt
N#C[C@@H]1[C@@H](c2ccc(-c3cccc(F)c3)cc2)[C@@H](CO)N1c1nc(-c2ccccc2)cs1	98.6*	nt	-1.9	-50.8	110.0*	98.8*	28.8	16.1
C[C@@H]1CN([C@@H](C)CO)C(=O)c2cc(NC(=O)Nc3ccc(C(F)(F)F)cc3)ccc2O[C@H]1CN(C)Cc1ccc(-c2ccccc2)cc1	104.3*	0.2	0.7	-41.9	102.0*	80.5	10.2	105.0*
CC(C)C#Cc1ccc([C@H]2[C@@H](C#N)N(C(=O)C3CCC3)[C@@H]2CO)cc1	90.4	nt	-2.3	-10.5	nt	nt	nt	nt
C[C@@H]1CN([C@H](C)CO)C(=O)CCCn2cc(nn2)CO[C@@H]1CN(C)C(=O)CCC(F)(F)F	?	1.7	-1.4	-11.5	46.4	56.3	1.4	-0.4
O=S(=O)(Cc1ccccc1)N1CCCCN2[C@H](CO)[C@H](c3ccc(-c4ccc(F)cc4)cc3)[C@@H]2C1	99.9*	nt	-0.3	9.8	99.0*	75.0	27.1	104.6*
Cc1ccccc1S(=O)(=O)N1CCCCN2[C@H](C1)[C@@H](c1ccc(-c3cccc(F)c3)cc1)[C@@H]2CO	?	nt	-0.9	5.4	110.7*	64.6	28.5	73.2*

From PubChem BioAssay
